Measurements as given in ChEMBL document CHEMBL1155700, “Cancer chemopreventive agents. New depsidones from Garcinia plants” (J Nat Prod, 2001).

What was measured:
[1] = system: Raji; test: Inhibition of 12-O-tetradecanoylphorbol-13-acetate-induced EBV-early antigen activation in human Raji cells assessed as EA activation at 1000 molar ratio after 48 hrs relative to TPA; format: cell-based; design: scale not given: the % may be the effect or the level left; conditions: human gammaherpesvirus 4
In short: (§1)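 Raji cells at 10⁶ cells/mL were resuspended in RPMI 1640/10% FCS containing 4 mM n-butyric acid inducer, 32 pmol TPA (20 ng/mL) and 32, 16, 3.2 or 0.32 nmol compound (DMSO), then held 48 h at 37 °C. EA-positive cells were scored blind, at least 500 cells per assay. Activation is expressed as % of the TPA-only positive control (100%), mean ± SD. IC50 is given as mol ratio/TPA.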

[2] = system: Raji; test: Inhibition of 12-O-tetradecanoylphorbol-13-acetate-induced EBV-early antigen activation in human Raji cells assessed as EA activation at 10 molar ratio after 48 hrs relative to TPA; format: cell-based; design: scale not given: the % may be the effect or the level left; conditions: human gammaherpesvirus 4; in short: as §1
[3] = Inhibition of 12-O-tetradecanoylphorbol-13-acetate-induced EBV-early antigen activation in human Raji cells assessed as EA activation per 32 pmol TPA after 48 hrs; format: cell-based, human gammaherpesvirus 4; in short: as §1
[4] = system: Raji; test: Inhibition of 12-O-tetradecanoylphorbol-13-acetate-induced EBV-early antigen activation in human Raji cells assessed as EA activation at 500 molar ratio after 48 hrs relative to TPA; format: cell-based; design: scale not given: the % may be the effect or the level left; conditions: human gammaherpesvirus 4; in short: as §1
[5] = system: Raji; test: Inhibition of 12-O-tetradecanoylphorbol-13-acetate-induced EBV-early antigen activation in human Raji cells assessed as EA activation at 100 molar ratio after 48 hrs relative to TPA; format: cell-based; design: scale not given: the % may be the effect or the level left; conditions: human gammaherpesvirus 4; in short: as §1
[6] = Cytotoxicity against human Raji cells assessed as cell viability at 1000 molar ratio after 48 hrs by trypan blue staining relative to TPA; format: cell-based; conditions: read-out: Activity
In short: (§2)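 Raji cells grown to 10⁶ cells/mL, pelleted, resuspended in RPMI 1640 with 10% FCS, 4 mM n-butyric acid, 32 pmol TPA (20 ng/mL in DMSO) plus test compound in DMSO (0.32–32 nmol; mole ratio to TPA 10–1000). After 48 h at 37 °C, cell number and viability were counted on a hemocytometer by Trypan Blue exclusion. At least 60% viability was required for valid EA data.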

[7] = Cytotoxicity against human Raji cells assessed as cell viability at 500 molar ratio after 48 hrs by trypan blue staining relative to TPA; format: cell-based; conditions: read-out: Activity; in short: as §2
[8] = Cytotoxicity against human Raji cells assessed as cell viability at 100 molar ratio after 48 hrs by trypan blue staining relative to TPA; format: cell-based; conditions: read-out: Activity; in short: as §2
[9] = Cytotoxicity against human Raji cells assessed as cell viability at 10 molar ratio after 48 hrs by trypan blue staining relative to TPA; format: cell-based; conditions: read-out: Activity; in short: as §2

Row | Structure (SMILES) | IC50 [3] [molar ratio] | Activity [1] [%] | Activity [2] [%] | Activity [4] [%] | Activity [5] [%] | viability at 48 h, 1000 molar ratio relative to TPA [6] [%] | viability at 48 h, 500 molar ratio relative to TPA [7] [%] | viability at 48 h, 100 molar ratio relative to TPA [8] [%] | viability at 48 h, 10 molar ratio relative to TPA [9] [%]
1 | CC1=C(/C=C/C(C)=C/C=C/C(C)=C/C=C/C=C(C)/C=C/C=C(C)/C=C/C2=C(C)CCCC2(C)C)C(C)(C)CCC1 [BETA CAROTENE] | 400 | 9.1 | 100 | – | – | – | – | – | –
2 | COc1c(O)cc2c(c1CC=C(C)C)OC(=O)c1c(cc(O)c(CC=C(C)C)c1O)O2 [GARCINISIDONE A] | 365 | 0 | 91.6 | 44.2 | 78.3 | 70 | > 80 | > 80 | > 80
3 | COc1c(O)cc2c(c1CC=C(C)C)OC(=O)c1c(cc3c(c1O)C=CC(C)(C)O3)O2 [GARCINISIDONE B] | 410 | 0 | 100 | 50.6 | 81.7 | 70 | > 80 | > 80 | > 80
4 | CC(C)=CCc1c2c(c(O)c3c1Oc1cc(O)c4c(c1OC3=O)C=CC(C)(C)O4)C=CC(C)(C)O2 [GARCINISIDONE C] | 370 | 0 | 93.5 | 41.8 | 72.2 | 70 | > 80 | > 80 | > 80

Second part, led by results:

Row | IC50 [3] [molar ratio] | Structure (SMILES) | Activity [1] [%] | Activity [2] [%] | Activity [4] [%] | Activity [5] [%] | viability at 48 h, 1000 molar ratio relative to TPA [6] [%] | viability at 48 h, 500 molar ratio relative to TPA [7] [%] | viability at 48 h, 100 molar ratio relative to TPA [8] [%] | viability at 48 h, 10 molar ratio relative to TPA [9] [%]
5 | 360 | CC(C)=CCc1c(O)c2c(c3c1OC(C)(C)C=C3)Oc1cc(O)c3c(c1OC2=O)C=CC(C)(C)O3 [GARCINISIDONE D] | 0 | 92.8 | 40.4 | 72 | 60 | > 80 | > 80 | > 80
6 | 350 | CC(C)=CCc1c(O)c(CC=C(C)C)c2c(c1O)C(=O)Oc1c(cc(O)c3c1C=CC(C)(C)O3)O2 [GARCINISIDONE E] | 0 | 90.2 | 40 | 71.1 | 70 | > 80 | > 80 | > 80
